Test results reported in ChEMBL document CHEMBL4321849, “Biphenyl Acid Derivatives as APJ Receptor Agonists” (J Med Chem, 2019).
pEC50: −log10 of the molar value. Values after ≈ are worked out from the molar mass of the structure shown. Active and inactive are the calls of the source. The calls are words filed in the database; no cut-off is given here.

How the values were obtained:
Apelin receptor [1] = biological target: T1, Apelin receptor (Homo sapiens, UniProt P35414); experiment: Agonist activity at human APJ-R expressed in HEK293 cells assessed as inhibition of forskolin- stimulated cAMP accumulation incubated for 30 mins by HTRF assay; format: functional, cell-based
T1 sequence (P35414 whole entry): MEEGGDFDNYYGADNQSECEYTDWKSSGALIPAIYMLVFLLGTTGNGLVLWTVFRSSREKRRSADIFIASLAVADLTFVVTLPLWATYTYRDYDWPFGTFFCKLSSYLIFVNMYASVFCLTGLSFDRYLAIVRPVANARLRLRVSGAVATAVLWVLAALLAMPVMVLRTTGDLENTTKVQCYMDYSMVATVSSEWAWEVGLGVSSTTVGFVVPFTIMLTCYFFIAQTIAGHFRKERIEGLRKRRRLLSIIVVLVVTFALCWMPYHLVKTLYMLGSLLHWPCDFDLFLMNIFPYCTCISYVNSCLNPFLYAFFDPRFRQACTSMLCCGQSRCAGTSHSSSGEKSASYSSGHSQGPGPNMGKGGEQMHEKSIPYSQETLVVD

Apelin receptor [2] = biological target: T2, Apelin receptor (Rattus norvegicus, UniProt Q9JHG3); experiment: Agonist activity at rat APJ-R expressed in HEK293 cells assessed as inhibition of forskolin- stimulated cAMP accumulation incubated for 30 mins by HTRF assay; format: functional, cell-based
T2 sequence (Q9JHG3 whole entry): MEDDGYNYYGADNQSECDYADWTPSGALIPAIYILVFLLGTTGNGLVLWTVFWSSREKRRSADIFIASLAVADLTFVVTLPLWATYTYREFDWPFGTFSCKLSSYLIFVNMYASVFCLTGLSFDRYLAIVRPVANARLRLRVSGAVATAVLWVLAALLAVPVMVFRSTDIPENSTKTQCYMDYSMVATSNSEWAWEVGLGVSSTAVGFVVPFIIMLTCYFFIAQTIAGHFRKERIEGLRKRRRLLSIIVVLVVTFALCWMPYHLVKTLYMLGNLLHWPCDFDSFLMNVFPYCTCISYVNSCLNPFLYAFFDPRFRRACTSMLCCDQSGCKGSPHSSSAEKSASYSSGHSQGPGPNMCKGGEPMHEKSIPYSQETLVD

[3] = Solubility in pH 7.4 buffer using amorphous form; format: physicochemical
Rattus norvegicus [4] = experiment: (§1) Acute hemodynamic effect in isoflurane-anesthetized Sprague-Dawley rat assessed as increase in cardiac output at 100 ug/min/kg, iv infused into jugular vein for 15 mins with continuous monitoring of hemodynamics followed by monitoring for additional 15 mins after terminating infusion by pressure-volume loop analysis relative to control; format: functional
Procedure, shortened: (§2)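 Male SD rats under isoflurane, instrumented with a Millar PV-loop catheter in the LV and a pressure catheter in the abdominal aorta. After a stable baseline, test agent or N,N-dimethylacetamide vehicle (100 μL/kg/min) infused into the jugular vein for 15 min. Hemodynamics were monitored continuously during infusion and for 15 min after it stopped. n = 7–8 per dose, vehicle n = 10.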

[5] = as §1, with “Toxicity” for “Acute hemodynamic effect”, “effect on blood pressure by measuring transient blood pressure drop” for “increase in cardiac output”; format: organism-based; conditions: in vivo, 0.25 h; procedure, shortened: as §2
[6] = as §1, with “Toxicity” for “Acute hemodynamic effect”, “effect on heart rate” for “increase in cardiac output”; format: organism-based; conditions: in vivo, 0.25 h; procedure, shortened: as §2
[7] = as §1, with “Toxicity” for “Acute hemodynamic effect”, “effect on heart rate” for “increase in cardiac output”, “10 to 1000” for “100”; format: organism-based; conditions: in vivo, 0.25 h; procedure, shortened: as §2
[8] = Plasma concentration in Sprague-Dawley rat at 10 ug/min/kg, iv infused into jugular vein for 15 mins; format: ADME, organism-based
Procedure, shortened: (§3)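 Rats separate from the hemodynamic groups received the same 15 min jugular infusions (n = 3/dose). Plasma concentration (μM) was measured at the end of the 15 min infusion. Washout samples were also taken after stopping the 10 and 1000 μg/kg/min infusions.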

[9] = Plasma concentration in Sprague-Dawley rat at 100 ug/min/kg, iv infused into jugular vein for 15 mins; format: ADME, organism-based; procedure, shortened: as §3
[10] = Plasma concentration in Sprague-Dawley rat at 1000 ug/min/kg, iv infused into jugular vein for 15 mins; format: ADME, organism-based; procedure, shortened: as §3
[11] = biological target: T3, Apelin receptor (Homo sapiens) (UniProt P35414); experiment: Displacement of [125I]-apelin-13 from human APJ-R expressed in HEK293 cell membranes incubated for 1 hr by radioligand binding assay
T3 sequence (whole entry): T1 sequence (P35414 whole entry)
Procedure, shortened: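 Membranes from HEK293 cells expressing human APJ-R (1 μg) were incubated with increasing test concentrations and 0.1 nM [125I]-(Pyr1)apelin-13. Buffer was 25 mM HEPES, 10 mM MgCl2, 2 mM EGTA and 0.1% BSA, pH 7.2. Incubation ran 1 h at room temperature. Bound ligand was separated on 0.3% polyethyleneimine-soaked GF/B filters.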

Rattus norvegicus [12] = experiment: as §1, with “10 to 1000” for “100”; format: functional, organism-based; procedure, shortened: as §2
Rattus norvegicus [13] = experiment: as §1, with “6” for “100”; format: functional, organism-based; procedure, shortened: as §2
[14] = as §1, with “Toxicity” for “Acute hemodynamic effect”, “effect on blood pressure by measuring transient blood pressure drop” for “increase in cardiac output”, “6” for “100”; format: organism-based; conditions: in vivo, 0.25 h; procedure, shortened: as §2
[15] = as §1, with “Toxicity” for “Acute hemodynamic effect”, “effect on heart rate” for “increase in cardiac output”, “6” for “100”; format: organism-based; conditions: in vivo, 0.25 h; procedure, shortened: as §2

CCC[C@@H](NC(=O)c1ccc(-c2cc(Cl)ccc2-c2nc3cc(OC)ccc3[nH]2)c(C(=O)O)c1)c1ccccc1
pEC50 (Apelin receptor [1]): 10.08

CCC[C@@H](NC(=O)c1ccc(-c2c(Cl)cccc2-c2nc3ccccc3[nH]2)c(C(=O)O)c1)c1ccccc1 (stereo in doubt; 12f)
pEC50 (Apelin receptor [1]): 9.70

CCC[C@@H](NC(=O)c1ccc(-c2c(Cl)cccc2-c2nc3ccccc3[nH]2)c(C(=O)O)c1)c1ccccc1 (stereo in doubt; 15b)
pEC50 (Apelin receptor [1]): 7.66 | pEC50 (Apelin receptor [2]): 7.37

CCC[C@@H](NC(=O)c1ccc(-c2cc(OC)ccc2-c2nc3ccccc3[nH]2)c(C(=O)O)c1)c1ccccc1
pEC50 (Apelin receptor [1]): 8.24

CCC[C@@H](NC(=O)c1ccc(-c2cc(Cl)ccc2-c2nc3cc(Cl)ccc3[nH]2)c(C(=O)O)c1)c1ccccc1
pEC50 (Apelin receptor [1]): 9.51

COc1ccc(NC(=O)c2ccc(Cl)cc2-c2ccc(C(=O)Nc3ccc4c(c3)CCC4)cc2C(=O)O)cc1F
pEC50 (Apelin receptor [1]): 7.54

CCC[C@@H](NC(=O)c1ccc(-c2ccccc2-c2nc3ccccc3[nH]2)c(C(=O)O)c1)c1ccccc1
pEC50 (Apelin receptor [1]): 8.24

CCC[C@@H](NC(=O)c1ccc(-c2c(C)cccc2-c2nc3ccccc3[nH]2)c(C(=O)O)c1)c1ccccc1
pEC50 (Apelin receptor [1]): 9.74

CCC[C@@H](NC(=O)c1ccc(-c2cc(Cl)ccc2C(=O)Nc2ccc(OC)c(F)c2)c(C(=O)O)c1)c1ccccc1
pEC50 (Apelin receptor [1]): 9.48

CCC[C@@H](NC(=O)c1ccc(-c2cccc(Cl)c2-c2nc3ccccc3[nH]2)c(C(=O)O)c1)c1ccccc1
pEC50 (Apelin receptor [1]): 5.68

CCC[C@@H](NC(=O)c1ccc(-c2cc(Cl)ccc2-c2nc3ccccc3[nH]2)c(C(=O)O)c1)c1ccccc1
pEC50 (Apelin receptor [1]): 8.85

CCC[C@@H](NC(=O)c1ccc(-c2cc(Cl)ccc2-c2nc3cc(C)ccc3[nH]2)c(C(=O)O)c1)c1ccccc1
pEC50 (Apelin receptor [1]): 9.22

CCC[C@@H](NC(=O)c1ccc(-c2cc(Cl)ccc2-c2nc3ccncc3[nH]2)c(C(=O)O)c1)c1ccccc1
pEC50 (Apelin receptor [1]): 7.72

CCC[C@@H](NC(=O)c1ccc(-c2cc(C)ccc2-c2nc3ccccc3[nH]2)c(C(=O)O)c1)c1ccccc1
pEC50 (Apelin receptor [1]): 8.82

CCC[C@@H](NC(=O)c1ccc(-c2ccc(Cl)cc2-c2nc3ccccc3[nH]2)c(C(=O)O)c1)c1ccccc1
pEC50 (Apelin receptor [1]): 8.05

COC[C@@H](NC(=O)c1ccc(-c2cc(Cl)ccc2C(=O)Nc2ccc(OC)c(F)c2)c(C(=O)O)c1)c1ccccc1
pEC50 (Apelin receptor [1]): 9.72

CCC[C@@H](NC(=O)c1ccc(-c2c(Cl)cccc2-c2nc3cc(OC)ccc3[nH]2)c(C(=O)O)c1)c1ccccc1
pEC50 (Apelin receptor [1]): 10.21 | pEC50 (Apelin receptor [2]): 9.92 | solubility [3]: 180 µg/mL (≈ 325 µM)

CCC[C@@H](NC(=O)c1ccc(-c2cc(Cl)ccc2-c2ncc(-c3ccccc3)[nH]2)c(C(=O)O)c1)c1ccccc1
pEC50 (Apelin receptor [1]): 8.13

CCC[C@@H](NC(=O)c1ccc(-c2cc(Cl)ccc2-c2nc3cccc(C)c3[nH]2)c(C(=O)O)c1)c1ccccc1
pEC50 (Apelin receptor [1]): 7.29

CCC[C@@H](NC(=O)c1ccc(-c2c(F)cccc2-c2nc3ccccc3[nH]2)c(C(=O)O)c1)c1ccccc1
pEC50 (Apelin receptor [1]): 9.29

COC[C@H](NC(=O)c1ccc(-c2cc(Cl)ccc2C(=O)Nc2ccc(OC)c(F)c2)c(C(=O)O)c1)c1ccccc1
pEC50 (Apelin receptor [1]): 8.57

CCC[C@@H](NC(=O)c1ccc(-c2c(Cl)cccc2-c2nc3ccccc3[nH]2)c(C(=O)O)c1)c1ccccc1 (stereo in doubt; 15a) [listing 1 of 2 here]
pEC50 (Apelin receptor [1]): 10.03 | pEC50 (Apelin receptor [2]): 9.92 | solubility [3]: 660 µg/mL (≈ 1260 µM) | Activity (Rattus norvegicus [4]): 10% | Activity [5]: < 5% | Activity [6]: Non-Toxic | Activity [7]: Non-Toxic | concentration at 0.25 h [8]: 0.44 µM | concentration at 0.25 h [9]: 4.4 µM | concentration at 0.25 h [10]: 82 µM

CCC[C@@H](NC(=O)c1ccc(-c2c(Cl)cccc2-c2nc3ccccc3[nH]2)c(C(=O)O)c1)c1ccccc1 (stereo in doubt; 15a) [listing 2 of 2 here]
inhibition [11]: Active | Activity (Rattus norvegicus [12]): Dose-dependent effect

COc1ccc(NC(=O)c2ccc(Cl)cc2-c2ccc(C(=O)N[C@H](CO)c3ccccc3)cc2C(=O)O)cc1F
pEC50 (Apelin receptor [1]): 7.23

CSCC[C@H](NC(=O)[C@@H]1CCCN1C(=O)CNC(=O)[C@H](CCCCN)NC(=O)[C@H](Cc1cnc[nH]1)NC(=O)[C@H](CO)NC(=O)[C@H](CC(C)C)NC(=O)[C@H](CCCNC(=N)N)NC(=O)[C@@H]1CCCN1C(=O)[C@H](CCCNC(=N)N)NC(=O)[C@@H]1CCC(=O)N1)C(=O)N1CCC[C@H]1C(=O)N[C@@H](Cc1ccccc1)C(=O)O
Activity (Rattus norvegicus [13]): Active | Activity [14]: Non-Toxic | Activity [15]: Non-Toxic

CCC[C@@H](NC(=O)c1ccc(-c2cc(Cl)ccc2-c2nc3ccccc3o2)c(C(=O)O)c1)c1ccccc1
pEC50 (Apelin receptor [1]): 5.31
